Molecular target: T1, Aromatic-L-amino-acid decarboxylase (Homo sapiens, UniProt P20711)
T1 sequence (P20711 whole entry): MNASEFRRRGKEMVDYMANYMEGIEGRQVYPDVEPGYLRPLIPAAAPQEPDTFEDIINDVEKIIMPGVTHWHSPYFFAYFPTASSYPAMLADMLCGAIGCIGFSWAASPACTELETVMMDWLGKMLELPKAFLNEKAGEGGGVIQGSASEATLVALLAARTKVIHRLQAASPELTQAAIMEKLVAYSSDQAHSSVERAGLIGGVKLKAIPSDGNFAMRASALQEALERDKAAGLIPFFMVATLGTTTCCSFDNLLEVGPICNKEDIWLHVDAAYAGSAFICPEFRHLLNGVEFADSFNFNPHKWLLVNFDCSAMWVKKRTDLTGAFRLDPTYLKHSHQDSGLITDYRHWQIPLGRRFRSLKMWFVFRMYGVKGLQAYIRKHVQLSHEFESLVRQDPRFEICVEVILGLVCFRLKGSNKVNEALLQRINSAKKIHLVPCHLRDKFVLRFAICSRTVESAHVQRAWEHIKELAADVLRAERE
Test: Inhibition of recombinant human DOPA decarboxylase assessed as inhibition of dopamine production after 30 mins by HPLC method; call rule not given here
Summary of the method: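 Recombinant human enzyme reacted with L-DOPA (1 mM final) and PLP cofactor in pH 6.8 buffer, enzyme […] final, with or without compound, 37 °C for 30 min; stopped by heating at 100 °C for 2 min. Dopamine formed quantified by HPLC, 0.2% formic acid/methanol 9:1 eluent, UV 280 nm. IC50 from dose-response curves, 6 concentrations, each in duplicate.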

COc1ccc2c(c1)c[n+](C)c1ccc(C)cc21 was tested, and the IC50 (read-out: IC50) was 600 µM.
For COc1ccc2c(c1)c[n+](C)c1ccc(F)cc21, the IC50 (read-out: IC50) was 570 µM.
For COc1ccc2cc3[n+](cc2c1OC)CCc1cc2c(cc1-3)OCO2 [BERBERINE], the IC50 was “Not Active”.
COc1cc2c[n+](C)c3ccc(F)cc3c2cc1OC showed an IC50 (read-out: IC50) of 2690 µM.
Compound COc1ccc2c(c1)c1cc(OC)c(OC)cc1c[n+]2C has an IC50 (read-out: IC50) of 1170 µM.
For COc1ccc2c(c1)c[n+](C)c1ccc(O)cc21, the IC50 (read-out: IC50) was 120 µM.
Work on COc1cc2c[n+](C)c3ccc(Cl)cc3c2cc1OC yielded an IC50 (read-out: IC50) of 1390 µM.
CN1Cc2c(ccc3c2OCO3)-c2ccc3cc4c(cc3c21)OCO4 [DIHYDROSANGUINARINE] was tested, and the IC50 was “Not Active”.
Compound C[n+]1cc2ccccc2c2ccccc21 has an IC50 (read-out: IC50) of 400 µM.
With COc1cc2c[n+](C)c3ccccc3c2cc1OC the IC50 (read-out: IC50) was 3500 µM.
COc1ccc2c(c1)c[n+](C)c1ccccc21 showed an IC50 (read-out: IC50) of 950 µM.
COc1ccc2c(c1)c[n+](C)c1ccc(OC)cc21 showed an IC50 (read-out: IC50) of 190 µM.
In the case of COc1cc2c[n+](C)c3c4cc5c(cc4ccc3c2cc1OC)OCO5 [NITIDINE], the IC50 (read-out: IC50) is reported as 1340 µM.
C[n+]1cc2c3c(ccc2c2ccc4cc5c(cc4c21)OCO5)OCO3 [SANGUINARIUM CHLORIDE] showed an IC50 (read-out: IC50) of 200 µM.
Work on COc1ccc2c(c[n+](C)c3c4cc5c(cc4ccc23)OCO5)c1OC [CHELERYTHRINE] yielded an IC50 (read-out: IC50) of 1280 µM.
For COc1cc2c[n+](C)c3ccc(C)cc3c2cc1OC, the IC50 (read-out: IC50) was 1490 µM.
Compound COc1ccc2c(c1)c[n+](C)c1ccc(Cl)cc21 has an IC50 (read-out: IC50) of 930 µM.
